Consider one compound from ChEMBL document CHEMBL4024710, “Discovery of novel 1,2,3,4-tetrahydrobenzo[4, 5]thieno[2, 3-c]pyridine derivatives as potent and selective CYP17 inhibitors” (Eur J Med Chem, 2017).

Data set [1] deals with T1, Steroid 17-alpha-hydroxylase/17,20 lyase (Rattus norvegicus, UniProt P11715).
T1 sequence (P11715 whole entry): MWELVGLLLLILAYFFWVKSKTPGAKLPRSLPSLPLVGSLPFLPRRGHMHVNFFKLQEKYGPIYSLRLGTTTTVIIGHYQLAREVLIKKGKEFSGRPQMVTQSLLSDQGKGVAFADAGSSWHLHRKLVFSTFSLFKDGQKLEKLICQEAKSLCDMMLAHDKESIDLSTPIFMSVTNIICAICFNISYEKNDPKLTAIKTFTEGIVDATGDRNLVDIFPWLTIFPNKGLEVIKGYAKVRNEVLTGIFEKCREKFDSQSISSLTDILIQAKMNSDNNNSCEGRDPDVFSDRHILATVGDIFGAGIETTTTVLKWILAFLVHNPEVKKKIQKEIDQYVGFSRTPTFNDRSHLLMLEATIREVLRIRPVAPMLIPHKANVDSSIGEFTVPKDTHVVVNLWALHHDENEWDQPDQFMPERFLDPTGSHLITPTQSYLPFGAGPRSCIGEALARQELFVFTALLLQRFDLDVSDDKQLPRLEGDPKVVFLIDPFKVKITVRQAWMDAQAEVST
Briefly: Inhibition of CYP17 in Sprague-Dawley rat testes microsomes using 17-alpha hydroxyprogesterone as substrate and NADPH as cofactor pretreated for 5 mins followed by substrate and cofactor addition after 60 mins by LC/Ms analysis. Details: species or system Testis. An outline of the steps: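 Rat testis microsomes from male SD rats weighing 220–250 g, prepared at 4 °C by differential centrifugation (9000 g, then 105,000 g pellet). 2 µg protein in 0.05 M phosphate pH 7.5 preincubated with inhibitor 5 min at 25 °C. Started with 10 µM 17α-hydroxyprogesterone plus 4.2 mM NADPH, 60 min at 25 °C, stopped with methanol. Androstenedione measured by LC/MS; IC50 is the mean of at least three experiments.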

Data set [2] has as its target T2, CYP2C19 (Homo sapiens, UniProt P33261). Kind of data set: Inhibition of human hepatic CYP2C19 at 10 uM relative to control. The format is ADME.
Data set [3] has as its target T3, Steroid 17-alpha-hydroxylase/17,20 lyase (Homo sapiens, UniProt P05093).
T3 sequence (P05093 whole entry): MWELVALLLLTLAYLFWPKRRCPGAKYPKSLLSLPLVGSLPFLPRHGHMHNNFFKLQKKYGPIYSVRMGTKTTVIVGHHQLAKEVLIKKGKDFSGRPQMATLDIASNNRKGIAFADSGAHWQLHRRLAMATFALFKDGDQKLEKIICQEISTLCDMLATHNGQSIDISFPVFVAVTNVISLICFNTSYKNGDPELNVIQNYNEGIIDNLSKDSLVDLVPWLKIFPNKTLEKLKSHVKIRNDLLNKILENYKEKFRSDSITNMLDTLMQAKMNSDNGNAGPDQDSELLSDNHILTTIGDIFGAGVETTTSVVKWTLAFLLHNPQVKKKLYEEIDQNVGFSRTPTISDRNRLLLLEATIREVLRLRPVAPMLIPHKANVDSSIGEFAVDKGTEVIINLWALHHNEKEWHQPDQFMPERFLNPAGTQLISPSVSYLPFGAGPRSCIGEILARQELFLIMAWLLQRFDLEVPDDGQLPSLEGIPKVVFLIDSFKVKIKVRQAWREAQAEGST
Kind of data set: Inhibition of recombinant human CYP17 expressed in human A549 cell membranes using 17-alpha hydroxyprogesterone as substrate and NADPH as cofactor pretreated for 5 mins followed by substrate and cofactor addition after 60 mins by LC/MS analysis. An outline of the steps: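 Enzyme source was purified membranes of A549 cells expressing human CYP17 from an adenoviral vector. 2 µg membrane protein in 0.05 M phosphate pH 7.5 with inhibitor, preincubated 5 min at 25 °C. Reaction started with 10 µM 17α-hydroxyprogesterone and 4.2 mM NADPH, run 60 min at 25 °C, methanol stop. Androstenedione quantified by LC/MS; IC50 is the mean of at least three experiments.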

The target in data set [4] is T2, CYP2C19. Briefly: Inhibition of human hepatic CYP2C19 at 1 uM relative to control. The data set is classed as ADME.
The subject of data set [5] is Rattus norvegicus. Briefly: Suppression of serum testosterone levels in po dosed Sprague-Dawley rat administered as single dose measured up to 24 hrs post dose by ELISA. The format is functional, organism-based. An outline of the steps: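 Serum was sampled before dosing and at 2, 4, 8 and 24 h. Testosterone was measured by ELISA and expressed as % of the mean pretreatment value; mean ± SEM, n = 6.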
(In general: An ELISA detects its analyte on a solid surface through an enzyme-linked reagent.)

The target in data set [6] is T4, CYP1A2 (Homo sapiens, UniProt P05177).
T4 sequence (P05177 whole entry): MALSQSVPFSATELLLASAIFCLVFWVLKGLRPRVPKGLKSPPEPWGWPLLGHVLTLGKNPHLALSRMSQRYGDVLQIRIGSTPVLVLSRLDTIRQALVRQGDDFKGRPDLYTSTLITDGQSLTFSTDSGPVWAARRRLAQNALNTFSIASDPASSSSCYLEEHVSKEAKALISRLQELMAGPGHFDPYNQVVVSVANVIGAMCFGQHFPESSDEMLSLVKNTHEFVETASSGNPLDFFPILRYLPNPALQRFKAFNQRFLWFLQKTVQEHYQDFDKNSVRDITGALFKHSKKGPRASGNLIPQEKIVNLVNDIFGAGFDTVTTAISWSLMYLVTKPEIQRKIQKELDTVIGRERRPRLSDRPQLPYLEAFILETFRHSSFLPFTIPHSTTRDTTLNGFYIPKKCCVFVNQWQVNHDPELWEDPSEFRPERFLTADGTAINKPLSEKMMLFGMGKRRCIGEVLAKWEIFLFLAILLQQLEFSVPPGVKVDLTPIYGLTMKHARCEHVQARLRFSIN
Briefly: Inhibition of human hepatic CYP1A2 at 10 uM relative to control. The format is ADME.

In data set [7] the target is T5, CYP2C9 (Homo sapiens, UniProt P11712). Briefly: Inhibition of human hepatic CYP2C9 at 1 uM relative to control. The format is ADME.
Data set [8] deals with T6, CYP2D6 (Homo sapiens, UniProt P10635). Briefly: Inhibition of human hepatic CYP2D6 at 10 uM relative to control. The data set is classed as ADME.
The target in data set [9] is T3, Steroid 17-alpha-hydroxylase/17,20 lyase. Kind of data set: Potency index, ratio of abiraterone IC50 to compound IC50 for recombinant human CYP17 expressed in human A549 cell membranes. The data set is classed as cell-based. An outline of the steps:
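Human CYP17 came from purified membranes of A549 cells expressing the cloned gene through an adenoviral system. 2 µg membrane protein was preincubated with inhibitor in 0.05 M phosphate buffer, pH 7.5, at 25 °C for 5 min. The reaction was started with 10 µM 17α-hydroxyprogesterone and 4.2 mM NADPH, run 60 min at 25 °C and stopped with methanol. Androstenedione was quantified by LC/MS.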

The target of data set [10] is T5, CYP2C9. Kind of data set: Inhibition of human hepatic CYP2C9 at 10 uM relative to control. The data set is classed as ADME.
The target of data set [11] is Cytochrome P450 3A4 (Homo sapiens, UniProt P08684). Briefly: Inhibition of human hepatic CYP3A4. The format is ADME.
Data set [12] deals with T3, Steroid 17-alpha-hydroxylase/17,20 lyase. Briefly: Residual CYP17 activity in human NCI-H295R cells assessed as testosterone production at 1 uM measured after 72 hrs relative to control.
Data set [13] addresses T4, CYP1A2. Briefly: Inhibition of human hepatic CYP1A2 at 1 uM relative to control. The data set is classed as ADME.
Data set [14] has as its target T6, CYP2D6. Kind of data set: Inhibition of human hepatic CYP2D6 at 1 uM relative to control. The data set is classed as ADME.

As usually defined, the IC50 is the concentration needed to halve the response being measured. The term inhibition denotes how much of the control response was suppressed. Higher therefore signals strong suppression. Usually residual activity stands for what remains of the control signal, in per cent.

T5 sequence (P11712 whole entry): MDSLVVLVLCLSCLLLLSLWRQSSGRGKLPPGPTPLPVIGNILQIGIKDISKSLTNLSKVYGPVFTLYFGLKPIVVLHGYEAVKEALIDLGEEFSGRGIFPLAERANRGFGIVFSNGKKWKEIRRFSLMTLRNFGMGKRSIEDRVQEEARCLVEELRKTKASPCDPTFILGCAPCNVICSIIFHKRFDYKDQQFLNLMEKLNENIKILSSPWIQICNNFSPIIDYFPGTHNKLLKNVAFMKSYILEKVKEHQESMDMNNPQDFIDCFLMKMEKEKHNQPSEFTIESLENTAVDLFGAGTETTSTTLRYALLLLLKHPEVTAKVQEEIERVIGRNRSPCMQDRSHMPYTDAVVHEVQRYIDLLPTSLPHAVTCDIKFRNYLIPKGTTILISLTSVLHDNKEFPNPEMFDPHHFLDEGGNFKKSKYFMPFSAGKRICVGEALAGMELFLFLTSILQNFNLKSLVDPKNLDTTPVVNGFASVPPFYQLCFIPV
T6 sequence (P10635 whole entry): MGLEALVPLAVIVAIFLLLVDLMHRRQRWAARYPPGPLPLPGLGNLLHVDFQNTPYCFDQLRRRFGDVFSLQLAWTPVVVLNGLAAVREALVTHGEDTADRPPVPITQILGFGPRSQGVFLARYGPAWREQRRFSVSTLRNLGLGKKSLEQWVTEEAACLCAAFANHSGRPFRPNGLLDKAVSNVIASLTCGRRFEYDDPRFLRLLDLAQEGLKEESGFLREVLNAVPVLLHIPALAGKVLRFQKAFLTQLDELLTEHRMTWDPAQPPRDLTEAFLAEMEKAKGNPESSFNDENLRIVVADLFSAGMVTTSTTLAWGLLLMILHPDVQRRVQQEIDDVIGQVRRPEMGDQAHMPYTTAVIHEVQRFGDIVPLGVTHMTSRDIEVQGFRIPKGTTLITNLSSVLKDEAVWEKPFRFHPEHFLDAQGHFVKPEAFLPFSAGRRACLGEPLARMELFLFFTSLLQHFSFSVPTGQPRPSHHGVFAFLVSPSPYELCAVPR
T2 sequence (P33261 whole entry): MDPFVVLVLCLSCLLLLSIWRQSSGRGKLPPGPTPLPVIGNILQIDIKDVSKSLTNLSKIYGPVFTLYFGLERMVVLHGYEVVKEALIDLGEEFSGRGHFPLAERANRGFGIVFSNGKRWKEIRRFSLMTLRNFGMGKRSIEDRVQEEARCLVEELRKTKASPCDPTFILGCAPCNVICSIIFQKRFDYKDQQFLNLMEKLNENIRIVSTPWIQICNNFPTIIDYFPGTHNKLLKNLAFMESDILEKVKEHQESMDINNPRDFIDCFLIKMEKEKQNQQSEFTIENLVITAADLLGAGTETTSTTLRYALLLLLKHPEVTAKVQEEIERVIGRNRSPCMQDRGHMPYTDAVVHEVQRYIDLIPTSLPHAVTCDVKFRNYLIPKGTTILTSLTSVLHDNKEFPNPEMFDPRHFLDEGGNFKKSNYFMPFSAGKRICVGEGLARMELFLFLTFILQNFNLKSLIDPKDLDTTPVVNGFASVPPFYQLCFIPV
Chain of Cytochrome P450 3A4 (P08684 whole entry): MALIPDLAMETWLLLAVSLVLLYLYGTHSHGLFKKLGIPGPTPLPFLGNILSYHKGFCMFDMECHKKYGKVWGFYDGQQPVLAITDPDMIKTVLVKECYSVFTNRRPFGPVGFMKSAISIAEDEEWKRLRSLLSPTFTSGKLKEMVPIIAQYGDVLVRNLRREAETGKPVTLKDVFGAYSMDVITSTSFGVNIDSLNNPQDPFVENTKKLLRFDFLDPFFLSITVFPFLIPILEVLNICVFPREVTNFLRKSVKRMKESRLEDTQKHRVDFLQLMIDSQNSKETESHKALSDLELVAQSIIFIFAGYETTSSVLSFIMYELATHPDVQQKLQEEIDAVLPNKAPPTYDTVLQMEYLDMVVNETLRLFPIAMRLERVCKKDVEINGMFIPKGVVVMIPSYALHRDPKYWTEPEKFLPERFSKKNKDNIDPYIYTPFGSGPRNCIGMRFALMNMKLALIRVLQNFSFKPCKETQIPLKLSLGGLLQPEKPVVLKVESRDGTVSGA

Turning to `Cc1ccncc1CN1CCc2c(sc3ccc(F)cc23)C1`, the IC50 in data set [1] came to 0.0158 µM; in data set [3] it was 0.0201 µM; in [11] it was 8.56 µM. For the same compound, the inhibition at 10 µM is 65.2% in data set [2], 62.2% in [6], 56.8% in data set [8] and 21.8% in [10]. For the same compound, the inhibition at 1 µM in [4] worked out at 11.7%; in data set [7], 0%; in [13], 16.3%; in [14], 12%. Besides, the Activity result in [5] was “Dose-dependent effect”. In addition, the “Ratio IC50” value in data set [9] is recorded as 1.5. Besides, the residual activity at 1 µM in data set [12] was determined as 52%.
